In ChEMBL document CHEMBL3407434, “Antivascular and anti-parasite activities of natural and hemisynthetic flavonoids from New Caledonian Gardenia species (Rubiaceae)” (Eur J Med Chem, 2015):

Tests used:
Leishmania amazonensis = assay: Leishmanicidal activity against promastigote stage of Leishmania amazonensis MHOM/BR/PH8 after 48 hrs by MTT assay; type: functional, organism-based; settings: MHOM/BR/PH8, 48 h
Method in brief: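 L. amazonensis MHOM/BR/PH8 promastigotes in Schneider's medium with 20% heat-inactivated FCS, at 10^5 per well in log phase. MTT was added for 4 h at 37 °C, formazan dissolved in DMSO and read at 570 nm. Amphotericin B was the reference drug.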

[1] = test system: Trypanosoma brucei gambiense; assay: Antitrypanosomal activity against Trypanosoma brucei gambiense Feo assessed as parasite growth inhibition at 50 uM after 72 hrs by fluorescence assay relative to control; type: functional; settings: read-out: GI
Method in brief: (§1)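 Bloodstream-form T. b. gambiense Feo at 10^5 parasites/mL, screened at 50 and 10 µM in triplicate. Incubated 72 h at 37 °C under 5% CO2. Values are percent of untreated controls. Pentamidine served as positive control.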

Plasmodium falciparum [2] = assay: Antiplasmodial activity against Plasmodium falciparum FcB1/Columbia infected in human red blood cells assessed as parasite growth inhibition at 10 uM after 48 hrs by [3H]-hypoxanthine incorporation assay relative to control; type: functional; settings: read-out: GI
Method in brief: (§2)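 P. falciparum FcB1 (Colombia) grown in human red cells, in triplicate. Screened at 50 and 10 µM in 96-well plates for 48 h at 37 °C under reduced oxygen, then [3H]-hypoxanthine was added and incorporation counted. Counts per minute are given as percent of untreated controls.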

B16 = assay: Cytotoxicity against mouse B16 cells assessed as cell viability after 48 hrs by MTT assay; type: cell-based; settings: B16, 48 h
Method in brief: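 B16 murine melanoma cells, 5000/well, treated 24 h after plating. Compounds were tested at 0.01 to 100 µM final (DMSO stock 2.5 mg/mL), in triplicate, for 48 h at 37 °C under 5% CO2.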

[3] = Cytotoxicity against rat L6 cells assessed as viable cells at 1 uM after 72 hrs by MTT assay relative to control; type: cell-based; settings: read-out: Activity
Method in brief: (§3)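 L6 rat skeletal myoblasts, about 4 × 10^4 cells/well, dosed 24 h after seeding at 10 and 1 µM, in triplicate. After 72 h, MTT was added for 2 h, formazan was dissolved in detergent for 2 h at room temperature in the dark, and absorbance was read at 570 nm. Results are given as percent viable cells.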

[4] = Antivascular activity in human EAhy926 cells assessed as concentration require to adopt rounding shape after 2 hrs by microscopic analysis; type: functional, EA.hy 926
[5] = Cytotoxicity against rat L6 cells assessed as viable cells at 10 uM after 72 hrs by MTT assay relative to control; type: cell-based; settings: read-out: Activity; method in brief: as §3
[6] = test system: Trypanosoma brucei gambiense; assay: Antitrypanosomal activity against Trypanosoma brucei gambiense Feo assessed as parasite growth inhibition at 10 uM after 72 hrs by fluorescence assay relative to control; type: functional; settings: read-out: GI; method in brief: as §1
Tubulin (Homo sapiens) = Tubulin (Homo sapiens) (UniProt P68371+Q9H4B7+P0DPH7+P68366+Q13509+Q71U36+P04350+Q3ZCM7+P07437+P68363+Q9BQE3+Q6PEY2+Q13885+Q9BVA1+Q9BUF5); assay: Inhibition of tubulin (unknown origin) polymerization at 30 uM preincubated for 45 mins followed by GTP addition measured after 2 hrs by fluorescence assay relative to control; type: protein-complex assay
Tubulin = assay: Inhibition of tubulin (unknown origin) polymerization preincubated for 45 mins followed by GTP addition measured after 2 hrs by fluorescence assay; type: protein-complex assay, Homo sapiens
[7] = test system: Trypanosoma brucei gambiense; assay: Antitrypanosomal activity against Trypanosoma brucei gambiense Feo assessed as parasite growth inhibition after 72 hrs by fluorescence assay; type: functional, organism-based
Method in brief: as §1, with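 “CO2. Resazurin (45 µM final) was added for 4 h at 37 °C, followed by 22 h at room temperature, and fluorescence read at ex 535/em 590 nm.” for “CO2.”, “controls. […]” for “controls.”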

Plasmodium falciparum [8] = assay: Antiplasmodial activity against Plasmodium falciparum FcB1/Columbia infected in human red blood cells assessed as parasite growth inhibition after 48 hrs by [3H]-hypoxanthine incorporation assay; type: functional, organism-based
Method in brief: as §2, with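 “controls. Selected compounds were then re-run at 100 to 0.195 µM, with IC50 taken from sigmoidal inhibition curves.” for “controls.”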

Structure (SMILES) | IC50 (Leishmania amazonensis) | inhibition of growth at 50 µM [1] | inhibition of growth at 10 µM (Plasmodium falciparum [2]) | IC50 (B16) | viability at 72 h, 1 µM [3] | Activity [4] | viability at 72 h, 10 µM [5] | inhibition of growth at 10 µM [6] | inhibition (Tubulin (Homo sapiens)) | IC50 (Tubulin) | IC50 [7] | IC50 (Plasmodium falciparum [8]) | IC90 (Plasmodium falciparum [8])
COc1ccc(-c2oc3cc(OC)cc(O)c3c(=O)c2OC)cc1 | 33 µM | 19.9% | 3.9% | > 100 µM | 99.1% | 100 µM | 100% | 4.6% |  |  |  |  | 
COc1ccc(-c2oc3cc(O)c(OC)c(O)c3c(=O)c2OC)cc1OC | 8.15 µM | 99.8% | 21.3% | 28.9 µM | 99.7% | 25 µM | 94.7% | 76.2% | 75.1% | 19.3 µM |  |  | 
C[C@@H]1[C@H](O)[C@@H](C)/C=C/C=C/C=C/C=C/C=C/C=C/C=C/[C@H](O[C@@H]2O[C@H](C)[C@@H](O)[C@H](N)[C@@H]2O)C[C@@H]2O[C@](O)(C[C@@H](O)C[C@@H](O)[C@H](O)CC[C@@H](O)C[C@@H](O)CC(=O)O[C@H]1C)C[C@H](O)[C@H]2C(=O)O [AMPHOTERICIN B] | 0.0725 µM |  |  |  |  |  |  |  |  |  |  |  | 
COc1ccc(-c2oc3cc(O)c(OC)c(O)c3c(=O)c2OC)cc1 [SANTIN] | 63.1 µM | 83.1% | 0% | 45.7 µM | 90.9% | 12.5 µM | 40.8% | 33.2% | 100% | 5.7 µM |  |  | 
COc1c(O)cc2oc(-c3ccc(O)cc3)c(OC)c(=O)c2c1O [3,6-DIMETHOXY KAEMPFEROL] | 8.07 µM | 88.8% | 0% | 74.1 µM | 86.2% | >100 µM | 73.5% | 40.7% |  |  |  |  | 
N=C(N)c1ccc(OCCCCCOc2ccc(C(=N)N)cc2)cc1 [PENTAMIDINE] |  |  |  |  |  |  |  |  |  |  | 0.007 µM |  | 
O=c1c(O)c(-c2ccc(O)cc2)oc2cc(O)cc(O)c12 [KAEMPFEROL] | 27.6 µM | 86.5% | 0% | 53.7 µM | 93.8% | >100 µM | 100% | 55.1% |  |  |  |  | 
COc1c(-c2ccc(O)cc2)oc2cc(O)cc(O)c2c1=O [ISOKAEMPFERIDE] | 14.3 µM | 93.4% | 2.9% | 75.8 µM | 85% | >100 µM | 61% | 36.6% |  |  |  |  | 
COc1cc(-c2oc3cc(O)c(OC)c(O)c3c(=O)c2OC)cc(O)c1OC | 10.2 µM | 82.6% | 0% | 33.9 µM | 97.6% | 1.6 µM | 44.2% | 37.8% | 99% | 17.8 µM |  |  | 
CC(=O)Oc1ccc(-c2oc3cc(OC(C)=O)cc(O)c3c(=O)c2OC(C)=O)cc1 | 12.3 µM | 5.6% | 7.6% | 39.8 µM | 90.2% | >100 µM | 94.8% | 0% |  |  |  |  | 
COc1ccc(/C=C\c2cc(OC)c(OC)c(OC)c2)cc1O [COMBRETASTATIN A4] |  |  |  |  |  | 0.27 µM |  |  |  |  |  |  | 
COc1cc(-c2oc3cc(O)c(OC)c(O)c3c(=O)c2OC)cc(OC)c1OC | 9.65 µM | 38.1% | 13.2% | 91.2 µM | 96.1% | 12.5 µM | 78.2% | 42.9% | 69.9% | 21.4 µM |  |  | 
COc1cc(O)c2c(=O)c(OC)c(-c3ccc(O)cc3)oc2c1 [KUMATAKENIN] | 22.9 µM | 26.4% | 7.2% | 57.5 µM | 81.3% | 50 µM | 38.7% | 25.2% |  |  |  |  | 
COc1ccc(-c2oc3cc(OC)c(OC)c(O)c3c(=O)c2OC)cc1 | 14.8 µM | 8% | 0% | > 100 µM | 85.3% | >100 µM | 96.5% | 18.3% |  |  |  |  | 
COc1c(O)c(OC)c2oc(-c3ccc(O)cc3)c(OC)c(=O)c2c1O | 27.3 µM | 50.7% | 0.6% | > 100 µM | 88.4% | >100 µM | 80.4% | 14.6% |  |  |  |  | 
COc1cc(-c2oc3cc(OC)c(OC)c(OC)c3c(=O)c2OC)cc(OC)c1OC | 31.6 µM | 72.4% | 35% | > 100 µM | 93.8% | >100 µM | 81.2% | 25.9% |  |  |  | 5.8 µM | 10.8 µM
COc1cc(-c2oc3cc(OC)c(OC)c(O)c3c(=O)c2OC)cc(OC)c1OC | 21.8 µM | 40.5% | 21.7% | 11.5 µM | 99.2% | >100 µM | 53.5% | 17.6% |  |  |  |  | 
COc1ccc(-c2oc3cc(OC)c(OC)c(OC)c3c(=O)c2OC)cc1 | 37.2 µM | 24.9% | 0% | > 100 µM | 88.3% | 50 µM | 93.6% | 29.4% |  |  |  |  | 
